According to ChEMBL document CHEMBL3352645, “Bioactive 6S-styryllactone constituents of Polyalthia parviflora” (J Nat Prod, 2014):
Active and inactive are the calls of the source. The rule behind the calls is not given here.

Columns and labels:
Format in all cases: functional, cell-based
[1] = (§1) Antiinflammatory activity in human neutrophils assessed as inhibition of fMLP/CB-induced elastase release after 5 mins by spectrophotometry; conditions: Neutrophil
Method in brief: (§2)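 Neutrophils equilibrated with MeOSuc-Ala-Ala-Pro-Val-p-nitroanilide (100 μM) at 37 °C for 2 min, then exposed to compound 5 min. Activated with CB (0.5 μg/mL) plus FMLP (100 nM). Elastase release (azurophilic degranulation) followed as absorbance change at 405 nm; IC50 = concentration giving 50% inhibition; n = 3.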

[2] = tested on: A549; assay: Cytotoxicity against human A549 cells after 72 hrs by MTT assay; conditions: for IC50: A549, 72 h
Method in brief: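 A549 seeded at 5 × 10^3 cells per well in triplicate, exposed to various compound concentrations. After 72 h medium replaced by MTT (0.5 mg/mL), 1 h at 37 °C; formazan dissolved in DMSO, absorbance read at 550 nm. Doxorubicin control; IC50 as mean of triplicates.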

[3] = tested on: MDA-MB-231; assay: Cytotoxicity against human MDA-MB-231 cells after 72 hrs by MTT assay; conditions: for IC50: MDA-MB-231, 72 h
Method in brief: (§3)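 Hep G2 and MDA-MB-231 plated at 1 × 10^4 cells per well in triplicate with various compound concentrations. At 72 h medium removed, MTT (0.5 mg/mL) added for 1 h at 37 °C, crystals solubilized in DMSO, absorbance at 550 nm. Doxorubicin control; IC50 as mean of triplicates.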

[4] = (§4) Antiinflammatory activity in human neutrophils assessed as inhibition of fMLP/CB-induced superoxide anion generation after 5 mins by spectrophotometry; conditions: Neutrophil
Method in brief: (§5)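 Cells with 0.5 mg/mL ferricytochrome c and 1 mM Ca2+ equilibrated 37 °C for 2 min, compound added 5 min, then cytochalasin B (1 μg/mL) 3 min before FMLP (100 nM) activation for 10 min. SOD-inhibitable ferricytochrome c reduction monitored continuously at 550 nm under stirring; IC50 from 50% inhibition; n = 3.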

[5] = tested on: HepG2; assay: Cytotoxicity against human HepG2 cells after 72 hrs by MTT assay; conditions: for IC50: HepG2, 72 h; method in brief: as §3
[6] = tested on: Neutrophil; assay: as §1; method in brief: as §2
[7] = tested on: Neutrophil; assay: as §4; method in brief: as §5

Structure (SMILES) | IC50 [1] [µM] | IC50 [4] [µM] | IC50 [2] [µM] | IC50 [3] [µM] | IC50 [5] [µM] | inhibition [6] | inhibition [7] | Activity [2] | Activity [3] | Activity [5]
O=C1C=CC[C@@H]([C@@H](O)[C@@H](O)c2ccccc2)O1 | – | – | > 10 | > 10 | > 10 | inactive | inactive | – | – | –
COc1cccc2c1C(=O)c1c(O)c3c(c(O)c1C2=O)C[C@@](O)(C(=O)CO)C[C@@H]3O[C@H]1C[C@H](N)[C@H](O)[C@H](C)O1 [DOXORUBICIN] | – | – | 0.87 | 0.88 | – | – | – | – | – | –
CO[C@H](c1ccccc1)[C@@H](O)[C@@H]1CC=CC(=O)O1 | – | – | > 10 | > 10 | > 10 | inactive | inactive | – | – | –
O=C1C[C@H]2C[C@H](O1)[C@H](O)[C@@H](c1ccccc1)O2 | – | – | – | – | – | inactive | inactive | inactive | inactive | inactive
CO[C@@H](c1ccccc1)[C@H](O)[C@@H]1CC=CC(=O)O1 | – | – | > 10 | > 10 | > 10 | inactive | inactive | – | – | –
O=C1C=CC[C@@H]([C@H](O)[C@@H](O)c2ccccc2)O1 | – | – | – | – | > 10 | inactive | inactive | – | – | –

More lines, main results first:

IC50 [1] [µM] | IC50 [4] [µM] | Structure (SMILES) | IC50 [2] [µM] | IC50 [3] [µM] | IC50 [5] [µM] | inhibition [6] | inhibition [7] | Activity [2] | Activity [3] | Activity [5]
15.4 | 8.3 | O=C1C=CC[C@@H](/C=C/c2ccccc2)O1 | > 10 | > 10 | > 10 | – | – | – | – | –
19.8 | 21.2 | O=C1C=CC[C@@H]([C@@H]2O[C@H]2c2ccccc2)O1 | > 10 | > 10 | > 10 | – | – | – | – | –
6.8 | 11.6 | O=c1cccc(/C=C/c2ccccc2)o1 | > 10 | > 10 | > 10 | – | – | – | – | –
14.6 | 8.1 | O=C1C=CC(O)[C@H](/C=C/c2ccccc2)O1 (stereo partly specified) | 7.9 | > 10 | > 10 | – | – | – | – | –
– | 30 | O=C1C=CC[C@@H]([C@H](O)[C@H](Cl)c2ccccc2)O1 | > 10 | > 10 | > 10 | – | – | – | – | –
1.9 | 6.3 | CNC(=O)c1cc(Oc2ccc(NC(=O)Nc3ccc(Cl)c(C(F)(F)F)c3)cc2)ccn1 [SORAFENIB] | – | – | – | – | – | – | – | –
